Data from ChEMBL document CHEMBL1148762, “Lysosome and HER3 (ErbB3) selective anticancer agent kahalalide F: semisynthetic modifications and antifungal lead-exploration studies” (J Med Chem, 2007).
Converted amounts (≈) assume the structure as drawn. The source made the active and inactive calls. No cut-off for these calls is given here.

Experiments:
[1] = test system: Fusarium oxysporum; assay: Antimicrobial activity against Fusarium oxysporum at 0.3 uM after 72 hrs by microtiter assay; assay type: functional
Outline: (§1)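 96-well microdilution broth assay with conidia (3 × 10^5 conidia/mL, harvested from 7-day PDA cultures and filtered) against F. oxysporum, F. proliferatum and F. solani at 0.3, 3 and 30 µM. Plates were held at 24 ± 1 °C under a 12 h photoperiod. Growth was read at 620 nm at 24, 48 and 72 h and reported as percent inhibition from mean absorbance with standard error.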

[2] = test system: Fusarium proliferatum; assay: Antimicrobial activity against Fusarium proliferatum at 0.3 uM after 72 hrs by microtiter assay; assay type: functional; outline: as §1
[3] = test system: Fusarium proliferatum; assay: Antimicrobial activity against Fusarium proliferatum at 30 uM after 72 hrs by microtiter assay; assay type: functional; outline: as §1
[4] = test system: PC-3; assay: Cytotoxicity against human PC3 cells; assay type: functional
Outline: (§2)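 NCI Developmental Therapeutics Program cell panel. GI50 is the concentration that reduces growth of treated cells to half that of untreated controls. TGI is the concentration that completely halts growth.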

[5] = test system: Mycobacterium intracellulare; assay: Antimicrobial activity against Mycobacterium intracellular ATCC 23068; assay type: functional, organism-based
[6] = test system: HT-29; assay: Cytotoxicity against human HT29 cells; assay type: functional; outline: as §2
[7] = test system: Fusarium oxysporum; assay: Antimicrobial activity against Fusarium oxysporum at 30 uM after 72 hrs by microtiter assay; assay type: functional; outline: as §1
[8] = test system: Fusarium proliferatum; assay: Antimicrobial activity against Fusarium proliferatum at 3 uM after 48 hrs by microtiter assay; assay type: functional; outline: as §1
[9] = test system: Mycobacterium tuberculosis; assay: Antibacterial activity against Mycobacterium tuberculosis H37Rv at 16 ug/mL by micro plate alamar blue assay; assay type: functional
Outline: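 M. tuberculosis H37Rv ATCC 27294 grown in BACTEC 12B medium; microplate Alamar blue assay (MABA). Primary screen at a single concentration of 16 µg/mL, read as percent inhibition.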

[10] = test system: Fusarium solani; assay: Antimicrobial activity against Fusarium solani at 3 uM after 48 hrs by microtiter assay; assay type: functional; outline: as §1
[11] = test system: Cryptococcus neoformans; assay: Antimicrobial activity against Cryptococcus neoformans ATCC 90113; assay type: functional, organism-based
[12] = test system: Hs-578T; assay: Cytotoxicity against human HS578T cells; assay type: functional; outline: as §2
[13] = test system: SK-OV-3; assay: Cytotoxicity against human SK-OV3 cells; assay type: functional; outline: as §2
[14] = test system: Fusarium solani; assay: Antimicrobial activity against Fusarium solani at 30 uM after 48 hrs by microtiter assay; assay type: functional; outline: as §1
[15] = test system: Fusarium oxysporum; assay: Antimicrobial activity against Fusarium oxysporum at 0.3 uM after 48 hrs by microtiter assay; assay type: functional; outline: as §1
[16] = test system: Leishmania donovani; assay: Antiparasitic activity against Leishmania donovani; assay type: functional, organism-based
[17] = test system: ACHN; assay: Cytotoxicity against human ACHN cells; assay type: functional; outline: as §2
[18] = test system: A549; assay: Cytotoxicity against human A549 cells; assay type: functional; outline: as §2
[19] = test system: Aspergillus fumigatus; assay: Antimicrobial activity against Aspergillus fumigatus ATCC 90906; assay type: functional, organism-based
[20] = test system: Fusarium solani; assay: Antimicrobial activity against Fusarium solani at 0.3 uM after 72 hrs by microtiter assay; assay type: functional; outline: as §1
[21] = test system: Fusarium proliferatum; assay: Antimicrobial activity against Fusarium proliferatum at 3 uM after 72 hrs by microtiter assay; assay type: functional; outline: as §1
[22] = test system: HCC 2998; assay: Cytotoxicity against human HCC2998 cells; assay type: functional; outline: as §2
[23] = test system: Mycobacterium tuberculosis; assay: Antibacterial activity against Mycobacterium tuberculosis H37Rv by micro plate alamar blue assay; assay type: functional
[24] = test system: Fusarium proliferatum; assay: Antimicrobial activity against Fusarium proliferatum at 0.3 uM after 48 hrs by microtiter assay; assay type: functional; outline: as §1
[25] = test system: HCT-15; assay: Cytotoxicity against human HCT15 cells; assay type: functional; outline: as §2
[26] = test system: NCI-H322M; assay: Cytotoxicity against human NCI-H322M cells; assay type: functional; outline: as §2
[27] = test system: DU-145; assay: Cytotoxicity against human DU145 cells; assay type: functional; outline: as §2
[28] = test system: Fusarium oxysporum; assay: Antimicrobial activity against Fusarium oxysporum at 3 uM after 72 hrs by microtiter assay; assay type: functional; outline: as §1
[29] = test system: Fusarium solani; assay: Antimicrobial activity against Fusarium solani at 30 uM after 72 hrs by microtiter assay; assay type: functional; outline: as §1
[30] = test system: Fusarium solani; assay: Antimicrobial activity against Fusarium solani at 3 uM after 72 hrs by microtiter assay; assay type: functional; outline: as §1
[31] = test system: Candida albicans; assay: Antimicrobial activity against Candida albicans ATCC 90028; assay type: functional, organism-based
[32] = test system: RPMI-8226; assay: Cytotoxicity against human RPMI8226 cells; assay type: functional; outline: as §2
[33] = test system: Fusarium oxysporum; assay: Antimicrobial activity against Fusarium oxysporum at 30 uM after 48 hrs by microtiter assay; assay type: functional; outline: as §1
[34] = test system: COLO 205; assay: Cytotoxicity against human COLO205 cells; assay type: functional; outline: as §2
[35] = test system: KM12; assay: Cytotoxicity against human KM12 cells; assay type: functional; outline: as §2
[36] = test system: SNB-75; assay: Cytotoxicity against human SNB75 cells; assay type: functional; outline: as §2
[37] = test system: Fusarium oxysporum; assay: Antimicrobial activity against Fusarium oxysporum at 3 uM after 48 hrs by microtiter assay; assay type: functional; outline: as §1
[38] = test system: UACC-257; assay: Cytotoxicity against human UACC257 cells; assay type: functional; outline: as §2
[39] = test system: T47D; assay: Cytotoxicity against human T47D cells; assay type: functional; outline: as §2
[40] = test system: Fusarium solani; assay: Antimicrobial activity against Fusarium solani at 0.3 uM after 48 hrs by microtiter assay; assay type: functional; outline: as §1
[41] = test system: Fusarium proliferatum; assay: Antimicrobial activity against Fusarium proliferatum at 30 uM after 48 hrs by microtiter assay; assay type: functional; outline: as §1
[42] = test system: Fusarium oxysporum; assay: Fungicidal activity against Fusarium oxysporum at 30 uM after 72 hrs by microtiter plate assay; assay type: functional, organism-based
Outline: (§3)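 After 72 h of microtiter broth exposure at 30 µM, 20 µL from each well was plated onto compound-free potato dextrose agar and incubated 3 days at 28 °C. No regrowth was scored fungicidal; regrowth was scored fungistatic.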

[43] = test system: Fusarium solani; assay: Fungicidal activity against Fusarium solani at 30 uM after 72 hrs by microtiter assay; assay type: functional, organism-based; outline: as §3
[44] = test system: Fusarium proliferatum; assay: Fungistatic activity against Fusarium proliferatum at 30 uM after 72 hrs by microtiter plate assay; assay type: functional, organism-based
Outline: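 Conidia come from 7-day potato dextrose agar cultures, filtered and set photometrically (625 nm) to 3 × 10^5 conidia/mL. They are exposed to compound at 30 µM in 96-well microdilution broth at 24 ± 1 °C under a 12 h photoperiod. After 72 h, 20 µL per well is subcultured on drug-free potato dextrose agar at 28 °C for 3 days. No regrowth is scored fungicidal; regrowth is scored fungistatic.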

## C/C=C1\NC(=O)[C@H](Cc2ccccc2)NC(=O)[C@@H](C(C)C)NC(=O)[C@@H]([C@@H](C)CC)NC(=O)[C@H](NC(=O)[C@H](NC(=O)[C@H](CCCNCc2cccs2)NC(=O)[C@H]2CCCN2C(=O)[C@H](NC(=O)[C@@H](NC(=O)[C@@H](NC(=O)[C@H](NC(=O)CCCC(C)C)C(C)C)[C@@H](C)O)C(C)C)C(C)C)[C@@H](C)CC)[C@@H](C)OC(=O)[C@H](C(C)C)NC1=O
[1]
  inhibition at 0.3 µM: 0%
[2]
  inhibition at 0.3 µM: 0%
[3]
  inhibition at 30 µM: 99%
[4]
  GI50: 228 nM
  TGI: 665 nM
[5]
  MBC: > 20 µM
  MIC: > 20 µM
[6]
  GI50: 187 nM
[7]
  inhibition at 30 µM: 99.2%
[8]
  inhibition at 3 µM: 4.8%
[9]
  inhibition at 16 µg/mL: 92%
[10]
  inhibition at 3 µM: 47%
[11]
  MFC: 10 µM (≈ 15.7 µg/mL)
  MIC: 5 µM (≈ 7.87 µg/mL)
[12]
  GI50: 427 nM
  TGI: 2130 nM
[13]
  GI50: 223 nM
  TGI: 485 nM
[14]
  inhibition at 30 µM: 99%
[15]
  inhibition at 0.3 µM: 0%
[16]
  IC90: 34 µg/mL (≈ 21.6 µM)
[17]
  GI50: 1320 nM
  TGI: 2370 nM
[18]
  GI50: 166 nM
[19]
  MFC: 20 µM (≈ 31.5 µg/mL)
  MIC: 10 µM (≈ 15.7 µg/mL)
[20]
  inhibition at 0.3 µM: 0%
[21]
  inhibition at 3 µM: 0%
[22]
  GI50: 255 nM
  TGI: 971 nM
[23]
  MIC: 15.5 µg/mL (≈ 9.85 µM)
[24]
  inhibition at 0.3 µM: 0%
[25]
  GI50: 416 nM
  TGI: 1360 nM
[26]
  GI50: 167 nM
  TGI: 304 nM
[27]
  GI50: 144 nM
  TGI: 292 nM
[28]
  inhibition at 3 µM: 0%
[29]
  inhibition at 30 µM: 99.3%
[30]
  inhibition at 3 µM: 32.9%
[31]
  MFC: 20 µM (≈ 31.5 µg/mL)
  MIC: 10 µM (≈ 15.7 µg/mL)
[32]
  GI50: 1270 nM
  TGI: 2760 nM
[33]
  inhibition at 30 µM: 98.8%
[34]
  GI50: 243 nM
[35]
  GI50: 1010 nM
  TGI: 2190 nM
[36]
  GI50: 1010 nM
  TGI: 2190 nM
[37]
  inhibition at 3 µM: 13.7%
[38]
  GI50: 1440 nM
  TGI: 2820 nM
[39]
  GI50: 191 nM
  TGI: 394 nM
[40]
  inhibition at 0.3 µM: 0%
[41]
  inhibition at 30 µM: 98.7%

## C/C=C1\NC(=O)[C@H](Cc2ccccc2)NC(=O)[C@@H](C(C)C)NC(=O)[C@@H]([C@@H](C)CC)NC(=O)[C@H](NC(=O)[C@H](NC(=O)[C@H](CCCNCc2ccc(F)cc2)NC(=O)[C@H]2CCCN2C(=O)[C@H](NC(=O)[C@@H](NC(=O)[C@@H](NC(=O)[C@H](NC(=O)CCCC(C)C)C(C)C)[C@@H](C)O)C(C)C)C(C)C)[C@@H](C)CC)[C@@H](C)OC(=O)[C@H](C(C)C)NC1=O
[1]
  inhibition at 0.3 µM: 0%
[2]
  inhibition at 0.3 µM: 0%
[3]
  inhibition at 30 µM: 96.1%
[4]
  GI50: 142 nM
  TGI: 287 nM
[5]
  MBC: > 20 µM
  MIC: > 20 µM
[6]
  GI50: 151 nM
  TGI: 288 nM
[7]
  inhibition at 30 µM: 94.3%
[8]
  inhibition at 3 µM: 0%
[9]
  inhibition at 16 µg/mL: 77%
[10]
  inhibition at 3 µM: 16.5%
[11]
  MFC: 10 µM (≈ 15.9 µg/mL)
  MIC: 10 µM (≈ 15.9 µg/mL)
[12]
  GI50: 212 nM
  TGI: 695 nM
[13]
  GI50: 183 nM
  TGI: 387 nM
[14]
  inhibition at 30 µM: 97.3%
[15]
  inhibition at 0.3 µM: 0%
[17]
  GI50: 1080 nM
  TGI: 2060 nM
[18]
  GI50: 161 nM
  TGI: 340 nM
[19]
  MFC: > 20 µM
  MIC: > 20 µM
[20]
  inhibition at 0.3 µM: 0%
[21]
  inhibition at 3 µM: 0%
[22]
  GI50: 201 nM
  TGI: 517 nM
[24]
  inhibition at 0.3 µM: 0%
[25]
  GI50: 151 nM
  TGI: 289 nM
[26]
  GI50: 203 nM
  TGI: 429 nM
[27]
  GI50: 112 nM
  TGI: 230 nM
[28]
  inhibition at 3 µM: 0%
[29]
  inhibition at 30 µM: 97.3%
[30]
  inhibition at 3 µM: 0%
[31]
  MFC: > 20 µM
  MIC: > 20 µM
[32]
  GI50: 475 nM
  TGI: 1780 nM
[33]
  inhibition at 30 µM: 96.6%
[34]
  GI50: 156 nM
  TGI: 315 nM
[35]
  GI50: 179 nM
  TGI: 379 nM
[36]
  GI50: 265 nM
  TGI: 655 nM
[37]
  inhibition at 3 µM: 0%
[39]
  GI50: 161 nM
  TGI: 333 nM
[40]
  inhibition at 0.3 µM: 0%
[41]
  inhibition at 30 µM: 97.5%

## C/C=C1\NC(=O)[C@H](Cc2ccccc2)NC(=O)[C@@H](C(C)C)NC(=O)[C@@H]([C@@H](C)CC)NC(=O)[C@H](NC(=O)[C@H](NC(=O)[C@H](CCCN)NC(=O)[C@H]2CCCN2C(=O)[C@@H](NC(=O)[C@H](NC(=O)[C@H](NC(=O)[C@@H](NC(=O)CCCC(C)C)C(C)C)C(C)=O)C(C)C)C(C)C)[C@@H](C)CC)[C@@H](C)OC(=O)[C@H](C(C)C)NC1=O
[42]
  Activity: Active
[43]
  Activity: Active
[44]
  Activity: Active
